In ChEMBL document CHEMBL4689842, “EUbOPEN Chemogenomics Library wave 1” (2021):

Assays:
Format in all cases: toxicity, cell-based
Fibroblast [1] = test: Multiplex assay against human fibroblast
Summary of the method: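 Live cells were stained at seeding with Hoechst33342, BioTracker Green Microtubule Cytoskeleton Dye, MitoTracker Red and Annexin V Alexa Fluor 680. Following compound addition, they were imaged on a CQ1 microscope at 37°C and 5% CO2 and gated by CellPathfinder machine learning into Hoechst high-intensity objects or normal cells, with normal cells split into healthy, pyknosed or fragmented nuclei and pyknosed cells into mitotic or apoptotic. Tubulin, mitochondrial-mass and membrane-permeability phenotypes are per cents of healthy-nucleus cells.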

HEK-293T = test: Incucyte cell viability with HEK293T; settings: human, 10 µM, compound concentration 10 uM; note: filed as whole numbers so only -1 and 0 and 1 occur
Fibroblast [2] = test: Incucyte cell viability with human fibroblast; settings: 10 µM, compound concentration 10 uM; note: filed as whole numbers so only -1 and 0 and 1 occur
U2OS = test: Incucyte cell viability with U2OS; settings: human, 10 µM, compound concentration 10 uM; note: filed as whole numbers so only -1 and 0 and 1 occur
[3] = 12 h, 1 µM, compound concentration 1 uM, replicate 1
[4] = 12 h, 1 µM, compound concentration 1 uM, replicate 2
[5] = 12 h, 10 µM, compound concentration 10 uM, replicate 1
[6] = 12 h, 10 µM, compound concentration 10 uM, replicate 2
[7] = 24 h, 1 µM, compound concentration 1 uM, replicate 1
[8] = 24 h, 1 µM, compound concentration 1 uM, replicate 2
[9] = 24 h, 10 µM, compound concentration 10 uM, replicate 1
[10] = 24 h, 10 µM, compound concentration 10 uM, replicate 2
[11] = 0 h, replicate number 1, timepoint 0 hours
[12] = 0 h, replicate number 2, timepoint 0 hours
[13] = 12 h, replicate number 2, timepoint 12 hours
[14] = 18 h, replicate number 1, timepoint 18 hours
[15] = 24 h, replicate number 1, timepoint 24 hours
[16] = 6 h, replicate number 1, timepoint 6 hours
[17] = 12 h, replicate number 1, timepoint 12 hours

CCOc1cc(N2CCC(O)CC2)ccc1Nc1ncc2c(n1)N(C1CCCC1)CCC(=O)N2C
Population Apoptotic (%) (Fibroblast [1]; [3]): 64% | Population Fragmented Nuclei (%) (Fibroblast [1]; [3]): 25% | Population Healthy Nuclei (%) (Fibroblast [1]; [3]): 58% | Population Hoechst High Intensity Objects (%) (Fibroblast [1]; [3]): 12% | Population Membrane Permeable-Phenotype (%) (Fibroblast [1]; [3]): 8% | Population Mitochondria Different-Phenotype (%) (Fibroblast [1]; [3]): 7% | Population Mitotic Cells (%) (Fibroblast [1]; [3]): 35% | Population Normal (%) (Fibroblast [1]; [3]): 87% | Population Pyknosed Nuclei (%) (Fibroblast [1]; [3]): 16% | Population Tubulin-Different-Phenotype (%) (Fibroblast [1]; [3]): 11% | Total Cell Count (Fibroblast [1]; [3]): 197 | Population Apoptotic (%) (Fibroblast [1]; [4]): 0% | Population Fragmented Nuclei (%) (Fibroblast [1]; [4]): 46% | Population Healthy Nuclei (%) (Fibroblast [1]; [4]): 48% | Population Hoechst High Intensity Objects (%) (Fibroblast [1]; [4]): 33% | Population Membrane Permeable-Phenotype (%) (Fibroblast [1]; [4]): 17% | Population Mitochondria Different-Phenotype (%) (Fibroblast [1]; [4]): 17% | Population Mitotic Cells (%) (Fibroblast [1]; [4]): 100% | Population Normal (%) (Fibroblast [1]; [4]): 66% | Population Pyknosed Nuclei (%) (Fibroblast [1]; [4]): 4% | Population Tubulin-Different-Phenotype (%) (Fibroblast [1]; [4]): 39% | Total Cell Count (Fibroblast [1]; [4]): 71 | Population Apoptotic (%) (Fibroblast [1]; [5]): 84% | Population Fragmented Nuclei (%) (Fibroblast [1]; [5]): 23% | Population Healthy Nuclei (%) (Fibroblast [1]; [5]): 58% | Population Hoechst High Intensity Objects (%) (Fibroblast [1]; [5]): 14% | Population Membrane Permeable-Phenotype (%) (Fibroblast [1]; [5]): 8% | Population Mitochondria Different-Phenotype (%) (Fibroblast [1]; [5]): 2% | Population Mitotic Cells (%) (Fibroblast [1]; [5]): 15% | Population Normal (%) (Fibroblast [1]; [5]): 85% | Population Pyknosed Nuclei (%) (Fibroblast [1]; [5]): 17% | Population Tubulin-Different-Phenotype (%) (Fibroblast [1]; [5]): 1% | Total Cell Count (Fibroblast [1]; [5]): 291 | Population Apoptotic (%) (Fibroblast [1]; [6]): 37% | Population Fragmented Nuclei (%) (Fibroblast [1]; [6]): 50% | Population Healthy Nuclei (%) (Fibroblast [1]; [6]): 36% | Population Hoechst High Intensity Objects (%) (Fibroblast [1]; [6]): 29% | Population Membrane Permeable-Phenotype (%) (Fibroblast [1]; [6]): 27% | Population Mitochondria Different-Phenotype (%) (Fibroblast [1]; [6]): 4% | Population Mitotic Cells (%) (Fibroblast [1]; [6]): 62% | Population Normal (%) (Fibroblast [1]; [6]): 70% | Population Pyknosed Nuclei (%) (Fibroblast [1]; [6]): 13% | Population Tubulin-Different-Phenotype (%) (Fibroblast [1]; [6]): 18% | Population Apoptotic (%) (Fibroblast [1]; [7]): 72% | Population Fragmented Nuclei (%) (Fibroblast [1]; [7]): 27% | Population Healthy Nuclei (%) (Fibroblast [1]; [7]): 56% | Population Hoechst High Intensity Objects (%) (Fibroblast [1]; [7]): 12% | Population Membrane Permeable-Phenotype (%) (Fibroblast [1]; [7]): 6% | Population Mitochondria Different-Phenotype (%) (Fibroblast [1]; [7]): 6% | Population Mitotic Cells (%) (Fibroblast [1]; [7]): 27% | Population Normal (%) (Fibroblast [1]; [7]): 87% | Population Pyknosed Nuclei (%) (Fibroblast [1]; [7]): 15% | Population Tubulin-Different-Phenotype (%) (Fibroblast [1]; [7]): 7% | Total Cell Count (Fibroblast [1]; [7]): 211 | Population Apoptotic (%) (Fibroblast [1]; [8]): 66% | Population Fragmented Nuclei (%) (Fibroblast [1]; [8]): 57% | Population Healthy Nuclei (%) (Fibroblast [1]; [8]): 35% | Population Hoechst High Intensity Objects (%) (Fibroblast [1]; [8]): 40% | Population Membrane Permeable-Phenotype (%) (Fibroblast [1]; [8]): 26% | Population Mitochondria Different-Phenotype (%) (Fibroblast [1]; [8]): 20% | Population Mitotic Cells (%) (Fibroblast [1]; [8]): 33% | Population Normal (%) (Fibroblast [1]; [8]): 59% | Population Pyknosed Nuclei (%) (Fibroblast [1]; [8]): 7% | Population Tubulin-Different-Phenotype (%) (Fibroblast [1]; [8]): 26% | Total Cell Count (Fibroblast [1]; [8]): 71 | Population Apoptotic (%) (Fibroblast [1]; [9]): 67% | Population Fragmented Nuclei (%) (Fibroblast [1]; [9]): 17% | Population Healthy Nuclei (%) (Fibroblast [1]; [9]): 62% | Population Hoechst High Intensity Objects (%) (Fibroblast [1]; [9]): 19% | Population Membrane Permeable-Phenotype (%) (Fibroblast [1]; [9]): 5% | Population Mitochondria Different-Phenotype (%) (Fibroblast [1]; [9]): 1% | Population Mitotic Cells (%) (Fibroblast [1]; [9]): 32% | Population Normal (%) (Fibroblast [1]; [9]): 80% | Population Pyknosed Nuclei (%) (Fibroblast [1]; [9]): 19% | Population Tubulin-Different-Phenotype (%) (Fibroblast [1]; [9]): 1% | Total Cell Count (Fibroblast [1]; [9]): 308 | Population Apoptotic (%) (Fibroblast [1]; [10]): 60% | Population Fragmented Nuclei (%) (Fibroblast [1]; [10]): 40% | Population Healthy Nuclei (%) (Fibroblast [1]; [10]): 50% | Population Hoechst High Intensity Objects (%) (Fibroblast [1]; [10]): 28% | Population Membrane Permeable-Phenotype (%) (Fibroblast [1]; [10]): 18% | Population Mitochondria Different-Phenotype (%) (Fibroblast [1]; [10]): 3% | Population Mitotic Cells (%) (Fibroblast [1]; [10]): 40% | Population Normal (%) (Fibroblast [1]; [10]): 72% | Population Pyknosed Nuclei (%) (Fibroblast [1]; [10]): 9% | Population Tubulin-Different-Phenotype (%) (Fibroblast [1]; [10]): 14% | Total Cell Count (Fibroblast [1]; [10]): 75 | Growth Rate (HEK-293T; [11]): 0 | Growth Rate (HEK-293T; [12]): 1 | Growth Rate (HEK-293T; [13]): 1 | Growth Rate (HEK-293T; [14]): 1 | Growth Rate (HEK-293T; [15]): 0 | Growth Rate (Fibroblast [2]; [11]): 1 | Growth Rate (Fibroblast [2]; [12]): 0 | Growth Rate (Fibroblast [2]; [16]): 0 | Growth Rate (Fibroblast [2]; 6 h, replicate number 2, timepoint 6 hours): 1 | Growth Rate (Fibroblast [2]; [17]): 0 | Growth Rate (Fibroblast [2]; [13]): 1 | Growth Rate (Fibroblast [2]; [14]): 0 | Growth Rate (Fibroblast [2]; [15]): 0 | Growth Rate (U2OS; [12]): 0 | Growth Rate (U2OS; [16]): 0 | Growth Rate (U2OS; [17]): 1 | Growth Rate (U2OS; [13]): 0 | Growth Rate (U2OS; [14]): 0 | Growth Rate (U2OS; [15]): 0
